Consider eight compounds from ChEMBL document CHEMBL2375318, “Design, synthesis and antimicrobial activity of novel benzothiazole analogs” (Eur J Med Chem, 2013).

Structures are written as SMILES. Converted amounts (≈) assume the structure as drawn.

In one data set the test system is Aspergillus fumigatus. As to the kind of experiment: Antimicrobial activity against Aspergillus fumigatus clinical isolate after 18 to 24 hrs by micro-dilution method. In kind it is functional. Put shortly: (§1)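 Broth micro-dilution MIC, fungi. Fresh broth cultures were made in normal saline. Compounds were serially diluted in microtiter plates across 8 concentrations, 100 down to 0.78. Standardized inoculum was 1–2 × 10^7 cfu/ml. Medium was Sabouraud dextrose pH 7.3 ± 0.2. Plates were incubated aerobically at 37 °C for 18–24 h. MIC is the lowest concentration with no visible growth or turbidity versus control. Fluconazole was the reference.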
On the technique in general: In broth dilution the organism is exposed to a series of concentrations in liquid medium.

Another data set has as its system Pseudomonas aeruginosa. Nature of the data set: Antimicrobial activity against Pseudomonas aeruginosa ATCC 27893 after 18 to 24 hrs by micro-dilution method. Format: functional.
The test system of the next data set is Aspergillus niger. As to the kind of experiment: Antimicrobial activity against Aspergillus niger clinical isolate after 18 to 24 hrs by micro-dilution method. In kind it is functional. The gist of the method: as §1
Data set [1] relates to Candida albicans. As to the kind of experiment: Antifungal activity against Candida albicans ATCC 90028 after 18 to 24 hrs by micro-dilution metho. Format: functional. The gist of the method:
as §1

The test system of data set [2] is Candida albicans. As to the kind of experiment: Antifungal activity against Candida albicans clinical isolate after 18 to 24 hrs by micro-dilution method. In kind it is functional. Put shortly: as §1
In the next data set the test system is Cryptococcus neoformans. Nature of the data set: Antifungal activity against Cryptococcus neoformans clinical isolate after 18 to 24 hrs by micro-dilution method. In kind it is functional. The gist of the method:
as §1

Another data set deals with Candida tropicalis. Nature of the data set: Antifungal activity against Candida tropicalis ATCC 750 after 18 to 24 hrs by micro-dilution method. Format: functional. The gist of the method:
as §1

Data set [3] can be described thus: Cytotoxicity against human RBC assessed as hemolytic activity at 100 uM after 1 hr by spectophotometry. To be noted: red blood cells (RBC), read-out: Activity. In kind it is cell-based, Erythrocyte. Put shortly:
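Hemolysis, fresh human blood. RBCs were washed three times in PBS (spun 3000 rpm, 7 min, room temperature) and adjusted to 5×10^8 cells/ml. Cell suspension was added to buffer holding 100 μM compound in 1% v/v DMSO/PBS. Controls were 1% DMSO/PBS and sterile water. Samples were shaken at 37 °C for 1 h, spun at 1300 rpm for 5 min, and supernatant absorbance read at 540 nm.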

Another data set concerns Salmonella typhi. As to the kind of experiment: Antimicrobial activity against Salmonella typhi MTCC 3216 after 18 to 24 hrs by micro-dilution method. Format: functional, Salmonella enterica subsp. enterica serovar Typhi. The following applies: Salmonella enterica. Put shortly:
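Broth microdilution with twofold serial dilutions from 100 down to 0.78, eight concentrations. Fresh cultures were made up in normal saline, and 0.1 ml of standardized inoculum (1–2 × 10^7 cfu/ml) was added per well. Plates were incubated aerobically at 37 °C for 18–24 h on Mueller-Hinton agar/Luria broth. MIC was the lowest concentration with no visible turbidity compared with the control.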

A further data set concerns Escherichia coli. As to the kind of experiment: Antimicrobial activity against Escherichia coli ATCC 35218 after 18 to 24 hrs by micro-dilution method. In kind it is functional.
A further data set relates to Enterococcus faecalis. As to the kind of experiment: Antimicrobial activity against Enterococcus faecalis clinical isolate after 18 to 24 hrs by micro-dilution method. Format: functional.
For the next data set, the system named is Staphylococcus aureus. As to the kind of experiment: Antimicrobial activity against Staphylococcus aureus ATCC 25323 after 18 to 24 hrs by micro-dilution method. In kind it is functional.
Another data set has as its system Shigella boydii. Nature of the data set: Antimicrobial activity against Shigella boydii clinical isolate after 18 to 24 hrs by micro-dilution method. In kind it is functional.
The subject of another data set is Klebsiella pneumoniae. As to the kind of experiment: Antimicrobial activity against Klebsiella pneumoniae clinical isolate after 18 to 24 hrs by micro-dilution method. Format: functional.
The next data set relates to Pichia kudriavzevii. As to the kind of experiment: Antifungal activity against Candida krusei ATCC 6258 after 18 to 24 hrs by micro-dilution method. Format: functional. The gist of the method:
as §1

As for `Clc1ccc(-n2cc(CN(Cc3cn(-c4ccc(Cl)cc4)nn3)c3nc4ccccc4s3)nn2)cc1`, the MIC (as a rule, the least concentration at which growth counts as inhibited) amounted to 6.25 µg/mL (≈ 11.7 µM) against Aspergillus fumigatus; 6.25 µg/mL (≈ 11.7 µM) against Pseudomonas aeruginosa; 6.25 µg/mL (≈ 11.7 µM) with Aspergillus niger; 6.25 µg/mL (≈ 11.7 µM) in the data set on Candida albicans [1]; 25 µg/mL (≈ 46.9 µM) against Candida albicans [2]; 3.12 µg/mL (≈ 5.85 µM) with Cryptococcus neoformans. Further, the MIC was 12.5 µg/mL (≈ 23.4 µM) against Candida tropicalis; 6.25 µg/mL (≈ 11.7 µM) in the data set with Salmonella typhi; 12.5 µg/mL (≈ 23.4 µM) in the data set with Escherichia coli; 3.12 µg/mL (≈ 5.85 µM) against Enterococcus faecalis; 6.25 µg/mL (≈ 11.7 µM) against Staphylococcus aureus; above 100 µg/mL with Shigella boydii. Also, the MIC in the data set with Klebsiella pneumoniae was 50 µg/mL (≈ 93.7 µM); in the data set on Pichia kudriavzevii it was 6.25 µg/mL (≈ 11.7 µM). The hemolysis at 1 h, 100 µM in data set [3] turned out to be 4.35%.

As for `Clc1cccc(-n2cc(CN(Cc3cn(-c4cccc(Cl)c4Cl)nn3)c3nc4ccccc4s3)nn2)c1Cl`, the MIC was above 100 µg/mL in the data set on Aspergillus fumigatus; above 100 µg/mL in the data set on Pseudomonas aeruginosa; above 100 µg/mL with Aspergillus niger; above 100 µg/mL in the data set with Candida albicans [1]; 25 µg/mL (≈ 41.5 µM) in the data set with Candida albicans [2]; 3.12 µg/mL (≈ 5.18 µM) in the data set with Cryptococcus neoformans. Also, the MIC against Candida tropicalis is above 100 µg/mL; with Salmonella typhi, 100 µg/mL (≈ 166 µM); in the data set on Escherichia coli it was above 100 µg/mL; in the data set with Enterococcus faecalis, above 100 µg/mL; in the data set on Staphylococcus aureus it was 50 µg/mL (≈ 83 µM); against Shigella boydii it was above 100 µg/mL. In addition, the MIC with Klebsiella pneumoniae and in the data set on Pichia kudriavzevii was above 100 µg/mL each time. Moreover, the hemolysis at 1 h, 100 µM in data set [3] came to 37.7%.

For `Clc1ccccc1-n1cc(CN(Cc2cn(-c3ccccc3Cl)nn2)c2nc3ccccc3s2)nn1`, the MIC was above 100 µg/mL against Aspergillus fumigatus; 12.5 µg/mL (≈ 23.4 µM) in the data set with Pseudomonas aeruginosa; above 100 µg/mL against Aspergillus niger; above 100 µg/mL with Candida albicans [1]; above 100 µg/mL against Candida albicans [2]; above 100 µg/mL against Cryptococcus neoformans. The MIC was above 100 µg/mL with Candida tropicalis; 6.25 µg/mL (≈ 11.7 µM) in the data set with Salmonella typhi; 12.5 µg/mL (≈ 23.4 µM) against Escherichia coli; 6.25 µg/mL (≈ 11.7 µM) in the data set with Enterococcus faecalis; 25 µg/mL (≈ 46.9 µM) in the data set on Staphylococcus aureus; above 100 µg/mL in the data set on Shigella boydii. The MIC against Klebsiella pneumoniae was 50 µg/mL (≈ 93.7 µM); against Pichia kudriavzevii, above 100 µg/mL. The hemolysis at 1 h, 100 µM in [3] was 19.5%.

As to `CCc1ccc(-n2cc(CN(Cc3cn(-c4ccc(CC)cc4)nn3)c3nc4ccccc4s3)nn2)cc1`, the MIC with Aspergillus fumigatus, against Pseudomonas aeruginosa, against Aspergillus niger, in the data set with Candida albicans [1], in the data set with Candida albicans [2] and against Cryptococcus neoformans was above 100 µg/mL throughout. In addition, the MIC is above 100 µg/mL in the data set with Candida tropicalis; above 100 µg/mL in the data set with Salmonella typhi; 50 µg/mL (≈ 96 µM) in the data set with Escherichia coli; above 100 µg/mL in the data set on Enterococcus faecalis; above 100 µg/mL in the data set with Staphylococcus aureus; above 100 µg/mL against Shigella boydii. Further, the MIC in the data set on Klebsiella pneumoniae and against Pichia kudriavzevii was above 100 µg/mL in each case. In data set [3], the hemolysis at 1 h, 100 µM was determined as 48.3%.

`Cc1cc(F)ccc1-n1cc(CN(Cc2cn(-c3ccc(F)cc3C)nn2)c2nc3ccccc3s2)nn1`: the MIC with Aspergillus fumigatus, with Pseudomonas aeruginosa, in the data set on Aspergillus niger, against Candida albicans [1], with Candida albicans [2] and against Cryptococcus neoformans was above 100 µg/mL each time. Moreover, the MIC was above 100 µg/mL in the data set on Candida tropicalis; above 100 µg/mL in the data set with Salmonella typhi; 50 µg/mL (≈ 94.6 µM) in the data set with Escherichia coli; above 100 µg/mL against Enterococcus faecalis; above 100 µg/mL against Staphylococcus aureus; above 100 µg/mL against Shigella boydii. In addition, the MIC with Klebsiella pneumoniae and against Pichia kudriavzevii was above 100 µg/mL in each case. Moreover, the hemolysis at 1 h, 100 µM in [3] came out at 29.8%.

In the case of `Fc1ccc(-n2cc(CN(Cc3cn(-c4ccc(F)cc4Cl)nn3)c3nc4ccccc4s3)nn2)c(Cl)c1`, the MIC was 6.25 µg/mL (≈ 11 µM) against Aspergillus fumigatus; 6.25 µg/mL (≈ 11 µM) in the data set on Pseudomonas aeruginosa; 25 µg/mL (≈ 43.9 µM) against Aspergillus niger; 50 µg/mL (≈ 87.8 µM) in the data set on Candida albicans [1]; 6.25 µg/mL (≈ 11 µM) with Candida albicans [2]; 1.56 µg/mL (≈ 2.74 µM) with Cryptococcus neoformans. In addition, the MIC against Candida tropicalis amounted to 6.25 µg/mL (≈ 11 µM); in the data set on Salmonella typhi it was 6.25 µg/mL (≈ 11 µM); with Escherichia coli, 3.12 µg/mL (≈ 5.48 µM); in the data set on Enterococcus faecalis, 6.25 µg/mL (≈ 11 µM); with Staphylococcus aureus, 50 µg/mL (≈ 87.8 µM); against Shigella boydii, 100 µg/mL (≈ 176 µM). For the same compound, the minimal inhibitory concentration (MIC) against Klebsiella pneumoniae came out at 100 µg/mL (≈ 176 µM); against Pichia kudriavzevii, 6.25 µg/mL (≈ 11 µM). Also, in [3], the hemolysis at 1 h, 100 µM was found to be 12.3%.

In the case of `Fc1ccc(-n2cc(CN(Cc3cn(-c4ccc(F)cc4F)nn3)c3nc4ccccc4s3)nn2)c(F)c1`, the MIC was above 100 µg/mL against Aspergillus fumigatus; 3.12 µg/mL (≈ 5.82 µM) against Pseudomonas aeruginosa; above 100 µg/mL in the data set with Aspergillus niger; above 100 µg/mL with Candida albicans [1]; above 100 µg/mL against Candida albicans [2]; above 100 µg/mL against Cryptococcus neoformans. In addition, the MIC against Candida tropicalis is above 100 µg/mL; against Salmonella typhi, 3.12 µg/mL (≈ 5.82 µM); against Escherichia coli, 3.12 µg/mL (≈ 5.82 µM); against Enterococcus faecalis, 3.12 µg/mL (≈ 5.82 µM); in the data set with Staphylococcus aureus it was 3.12 µg/mL (≈ 5.82 µM); against Shigella boydii, 100 µg/mL (≈ 186 µM). In addition, the MIC against Klebsiella pneumoniae is 3.12 µg/mL (≈ 5.82 µM); with Pichia kudriavzevii, above 100 µg/mL. Moreover, the hemolysis at 1 h, 100 µM in data set [3] turned out to be 2.47%.

`Clc1ccc(-n2cc(CN(Cc3cn(-c4ccc(Cl)cc4Cl)nn3)c3nc4ccccc4s3)nn2)c(Cl)c1`: the MIC in the data set on Aspergillus fumigatus is 1.56 µg/mL (≈ 2.59 µM); with Pseudomonas aeruginosa, above 100 µg/mL; against Aspergillus niger it was 1.56 µg/mL (≈ 2.59 µM); with Candida albicans [1], 6.25 µg/mL (≈ 10.4 µM); against Candida albicans [2] it was 12.5 µg/mL (≈ 20.8 µM); with Cryptococcus neoformans it was 3.12 µg/mL (≈ 5.18 µM). The MIC was 12.5 µg/mL (≈ 20.8 µM) against Candida tropicalis; above 100 µg/mL in the data set with Salmonella typhi; 50 µg/mL (≈ 83 µM) against Escherichia coli; 50 µg/mL (≈ 83 µM) against Enterococcus faecalis; 50 µg/mL (≈ 83 µM) with Staphylococcus aureus; above 100 µg/mL with Shigella boydii. Also, the MIC is above 100 µg/mL against Klebsiella pneumoniae and 6.25 µg/mL (≈ 10.4 µM) with Pichia kudriavzevii. For the same compound, in [3], the hemolysis at 1 h, 100 µM is 4.54%.
